Assay results reported in ChEMBL document CHEMBL4689842, “EUbOPEN Chemogenomics Library wave 1” (2021).

System: HEK-293T
Test: Multiplex assay against HEK293T;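 for Population Tubulin-Different-Phenotype (%): share of the cells with healthy nuclei that show this phenotype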
Assay type: toxicity, cell-based
Conditions: human
Procedure, shortened: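 With compound added, live cells were imaged on a CQ1 microscope at 37°C and 5% CO2; staining with Hoechst33342, BioTracker Green Microtubule Cytoskeleton Dye, MitoTracker Red and Annexin V Alexa Fluor 680 had been done at seeding. The CellPathfinder machine-learning gating scheme split cells into Hoechst high-intensity objects or normal cells, normal cells into healthy, pyknosed or fragmented nuclei, and pyknosed cells into mitotic or apoptotic. The tubulin, mitochondrial-mass and membrane-permeability phenotypes are per cents of healthy-nucleus cells.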

[1] = 12 h, 1 µM, compound concentration 1 uM, replicate 1
[2] = 12 h, 1 µM, compound concentration 1 uM, replicate 2
[3] = 12 h, 10 µM, compound concentration 10 uM, replicate 1
[4] = 12 h, 10 µM, compound concentration 10 uM, replicate 2
[5] = 24 h, 1 µM, compound concentration 1 uM, replicate 1
[6] = 24 h, 1 µM, compound concentration 1 uM, replicate 2
[7] = 24 h, 10 µM, compound concentration 10 uM, replicate 1
[8] = 24 h, 10 µM, compound concentration 10 uM, replicate 2
[9] = 48 h, 1 µM, compound concentration 1 uM, replicate 1
[10] = 48 h, 1 µM, compound concentration 1 uM, replicate 2
[11] = 48 h, 10 µM, compound concentration 10 uM, replicate 1
[12] = 48 h, 10 µM, compound concentration 10 uM, replicate 2

CN(c1cc(C(F)(F)F)nc(OCCC(=O)O)n1)c1cccc2c1CCC2
Population Apoptotic (%) [1]: 44% | Population Fragmented Nuclei (%) [1]: 21% | Population Healthy Nuclei (%) [1]: 34% | Population Hoechst High Intensity Objects (%) [1]: 14% | Population Membrane Permeable-Phenotype (%) [1]: 3% | Population Mitochondria Different-Phenotype (%) [1]: 67% | Population Mitotic Cells (%) [1]: 55% | Population Normal (%) [1]: 85% | Population Pyknosed Nuclei (%) [1]: 44% | Population Tubulin-Different-Phenotype (%) [1]: 29% | Total Cell Count [1]: 189 | Population Apoptotic (%) [2]: 12% | Population Fragmented Nuclei (%) [2]: 4% | Population Healthy Nuclei (%) [2]: 49% | Population Hoechst High Intensity Objects (%) [2]: 4% | Population Membrane Permeable-Phenotype (%) [2]: 8% | Population Mitochondria Different-Phenotype (%) [2]: 15% | Population Mitotic Cells (%) [2]: 87% | Population Normal (%) [2]: 95% | Population Pyknosed Nuclei (%) [2]: 46% | Population Tubulin-Different-Phenotype (%) [2]: 14% | Total Cell Count [2]: 193 | Population Apoptotic (%) [3]: 37% | Population Healthy Nuclei (%) [3]: 49% | Population Hoechst High Intensity Objects (%) [3]: 16% | Population Membrane Permeable-Phenotype (%) [3]: 1% | Population Mitochondria Different-Phenotype (%) [3]: 69% | Population Mitotic Cells (%) [3]: 62% | Population Normal (%) [3]: 83% | Population Pyknosed Nuclei (%) [3]: 41% | Population Tubulin-Different-Phenotype (%) [3]: 28% | Total Cell Count [3]: 223 | Population Apoptotic (%) [4]: 8% | Population Fragmented Nuclei (%) [4]: 8% | Population Healthy Nuclei (%) [4]: 42% | Population Hoechst High Intensity Objects (%) [4]: 2% | Population Membrane Permeable-Phenotype (%) [4]: 6% | Population Mitochondria Different-Phenotype (%) [4]: 14% | Population Mitotic Cells (%) [4]: 91% | Population Normal (%) [4]: 97% | Population Pyknosed Nuclei (%) [4]: 49% | Population Tubulin-Different-Phenotype (%) [4]: 9% | Total Cell Count [4]: 233 | Population Apoptotic (%) [5]: 34% | Population Fragmented Nuclei (%) [5]: 18% | Population Healthy Nuclei (%) [5]: 30% | Population Hoechst High Intensity Objects (%) [5]: 11% | Population Membrane Permeable-Phenotype (%) [5]: 1% | Population Mitochondria Different-Phenotype (%) [5]: 53% | Population Mitotic Cells (%) [5]: 65% | Population Normal (%) [5]: 88% | Population Pyknosed Nuclei (%) [5]: 51% | Population Tubulin-Different-Phenotype (%) [5]: 32% | Total Cell Count [5]: 193 | Population Apoptotic (%) [6]: 21% | Population Fragmented Nuclei (%) [6]: 8% | Population Healthy Nuclei (%) [6]: 65% | Population Hoechst High Intensity Objects (%) [6]: 4% | Population Membrane Permeable-Phenotype (%) [6]: 10% | Population Mitochondria Different-Phenotype (%) [6]: 13% | Population Mitotic Cells (%) [6]: 78% | Population Normal (%) [6]: 95% | Population Pyknosed Nuclei (%) [6]: 25% | Population Tubulin-Different-Phenotype (%) [6]: 28% | Total Cell Count [6]: 250 | Population Apoptotic (%) [7]: 33% | Population Fragmented Nuclei (%) [7]: 12% | Population Healthy Nuclei (%) [7]: 50% | Population Hoechst High Intensity Objects (%) [7]: 11% | Population Membrane Permeable-Phenotype (%) [7]: 4% | Population Mitochondria Different-Phenotype (%) [7]: 37% | Population Mitotic Cells (%) [7]: 66% | Population Normal (%) [7]: 88% | Population Pyknosed Nuclei (%) [7]: 37% | Population Tubulin-Different-Phenotype (%) [7]: 22% | Total Cell Count [7]: 256 | Population Apoptotic (%) [8]: 9% | Population Fragmented Nuclei (%) [8]: 2% | Population Healthy Nuclei (%) [8]: 68% | Population Hoechst High Intensity Objects (%) [8]: 3% | Population Membrane Permeable-Phenotype (%) [8]: 3% | Population Mitochondria Different-Phenotype (%) [8]: 11% | Population Mitotic Cells (%) [8]: 90% | Population Normal (%) [8]: 96% | Population Pyknosed Nuclei (%) [8]: 29% | Population Tubulin-Different-Phenotype (%) [8]: 19% | Total Cell Count [8]: 291 | Population Apoptotic (%) [9]: 45% | Population Fragmented Nuclei (%) [9]: 21% | Population Healthy Nuclei (%) [9]: 36% | Population Hoechst High Intensity Objects (%) [9]: 16% | Population Membrane Permeable-Phenotype (%) [9]: 1% | Population Mitochondria Different-Phenotype (%) [9]: 22% | Population Mitotic Cells (%) [9]: 54% | Population Normal (%) [9]: 83% | Population Pyknosed Nuclei (%) [9]: 41% | Population Tubulin-Different-Phenotype (%) [9]: 24% | Total Cell Count [9]: 228 | Population Apoptotic (%) [10]: 7% | Population Fragmented Nuclei (%) [10]: 7% | Population Healthy Nuclei (%) [10]: 84% | Population Hoechst High Intensity Objects (%) [10]: 3% | Population Membrane Permeable-Phenotype (%) [10]: 10% | Population Mitochondria Different-Phenotype (%) [10]: 4% | Population Mitotic Cells (%) [10]: 92% | Population Normal (%) [10]: 96% | Population Pyknosed Nuclei (%) [10]: 8% | Population Tubulin-Different-Phenotype (%) [10]: 21% | Total Cell Count [10]: 472 | Population Apoptotic (%) [11]: 36% | Population Fragmented Nuclei (%) [11]: 15% | Population Healthy Nuclei (%) [11]: 56% | Population Hoechst High Intensity Objects (%) [11]: 6% | Population Membrane Permeable-Phenotype (%) [11]: 1% | Population Mitochondria Different-Phenotype (%) [11]: 14% | Population Mitotic Cells (%) [11]: 63% | Population Normal (%) [11]: 93% | Population Pyknosed Nuclei (%) [11]: 27% | Population Tubulin-Different-Phenotype (%) [11]: 11% | Total Cell Count [11]: 351 | Population Apoptotic (%) [12]: 10% | Population Fragmented Nuclei (%) [12]: 5% | Population Healthy Nuclei (%) [12]: 83% | Population Hoechst High Intensity Objects (%) [12]: 2% | Population Membrane Permeable-Phenotype (%) [12]: 4% | Population Mitochondria Different-Phenotype (%) [12]: 3% | Population Mitotic Cells (%) [12]: 89% | Population Normal (%) [12]: 97% | Population Pyknosed Nuclei (%) [12]: 11% | Population Tubulin-Different-Phenotype (%) [12]: 12% | Total Cell Count [12]: 593

Cl.Cn1c2c(c3ccc(Cl)c(Cl)c31)C(C#N)C1(CCNCC1)NC2=O (stereo not drawn)
Population Apoptotic (%) [1]: 17% | Population Fragmented Nuclei (%) [1]: 13% | Population Healthy Nuclei (%) [1]: 66% | Population Hoechst High Intensity Objects (%) [1]: 10% | Population Membrane Permeable-Phenotype (%) [1]: 8% | Population Mitochondria Different-Phenotype (%) [1]: 6% | Population Mitotic Cells (%) [1]: 82% | Population Normal (%) [1]: 89% | Population Pyknosed Nuclei (%) [1]: 19% | Population Tubulin-Different-Phenotype (%) [1]: 10% | Total Cell Count [1]: 650 | Population Apoptotic (%) [2]: 2% | Population Fragmented Nuclei (%) [2]: 6% | Population Healthy Nuclei (%) [2]: 87% | Population Hoechst High Intensity Objects (%) [2]: 3% | Population Membrane Permeable-Phenotype (%) [2]: 3% | Population Mitochondria Different-Phenotype (%) [2]: 7% | Population Mitotic Cells (%) [2]: 97% | Population Normal (%) [2]: 96% | Population Pyknosed Nuclei (%) [2]: 5% | Total Cell Count [2]: 1592 | Population Apoptotic (%) [3]: 24% | Population Fragmented Nuclei (%) [3]: 16% | Population Healthy Nuclei (%) [3]: 30% | Population Hoechst High Intensity Objects (%) [3]: 20% | Population Membrane Permeable-Phenotype (%) [3]: 23% | Population Mitochondria Different-Phenotype (%) [3]: 14% | Population Mitotic Cells (%) [3]: 75% | Population Normal (%) [3]: 79% | Population Pyknosed Nuclei (%) [3]: 52% | Population Tubulin-Different-Phenotype (%) [3]: 76% | Total Cell Count [3]: 698 | Population Apoptotic (%) [4]: 17% | Population Fragmented Nuclei (%) [4]: 3% | Population Healthy Nuclei (%) [4]: 74% | Population Hoechst High Intensity Objects (%) [4]: 4% | Population Membrane Permeable-Phenotype (%) [4]: 24% | Population Mitochondria Different-Phenotype (%) [4]: 25% | Population Mitotic Cells (%) [4]: 82% | Population Normal (%) [4]: 95% | Population Pyknosed Nuclei (%) [4]: 22% | Population Tubulin-Different-Phenotype (%) [4]: 95% | Total Cell Count [4]: 983 | Population Apoptotic (%) [5]: 16% | Population Fragmented Nuclei (%) [5]: 11% | Population Healthy Nuclei (%) [5]: 77% | Population Hoechst High Intensity Objects (%) [5]: 7% | Population Membrane Permeable-Phenotype (%) [5]: 17% | Population Mitochondria Different-Phenotype (%) [5]: 5% | Population Mitotic Cells (%) [5]: 83% | Population Normal (%) [5]: 92% | Population Pyknosed Nuclei (%) [5]: 10% | Population Tubulin-Different-Phenotype (%) [5]: 17% | Total Cell Count [5]: 747 | Population Apoptotic (%) [6]: 5% | Population Fragmented Nuclei (%) [6]: 24% | Population Healthy Nuclei (%) [6]: 72% | Population Hoechst High Intensity Objects (%) [6]: 3% | Population Membrane Permeable-Phenotype (%) [6]: 7% | Population Mitochondria Different-Phenotype (%) [6]: 1% | Population Mitotic Cells (%) [6]: 94% | Population Normal (%) [6]: 96% | Population Pyknosed Nuclei (%) [6]: 2% | Population Tubulin-Different-Phenotype (%) [6]: 11% | Total Cell Count [6]: 2758 | Population Apoptotic (%) [7]: 25% | Population Fragmented Nuclei (%) [7]: 19% | Population Healthy Nuclei (%) [7]: 32% | Population Hoechst High Intensity Objects (%) [7]: 19% | Population Membrane Permeable-Phenotype (%) [7]: 16% | Population Mitochondria Different-Phenotype (%) [7]: 22% | Population Mitotic Cells (%) [7]: 74% | Population Normal (%) [7]: 80% | Population Pyknosed Nuclei (%) [7]: 47% | Population Tubulin-Different-Phenotype (%) [7]: 86% | Total Cell Count [7]: 669 | Population Apoptotic (%) [8]: 12% | Population Fragmented Nuclei (%) [8]: 5% | Population Healthy Nuclei (%) [8]: 81% | Population Hoechst High Intensity Objects (%) [8]: 9% | Population Membrane Permeable-Phenotype (%) [8]: 13% | Population Mitochondria Different-Phenotype (%) [8]: 25% | Population Mitotic Cells (%) [8]: 87% | Population Normal (%) [8]: 91% | Population Pyknosed Nuclei (%) [8]: 13% | Population Tubulin-Different-Phenotype (%) [8]: 94% | Total Cell Count [8]: 1033
